Measured values from ChEMBL document CHEMBL2380256, “Discovery of novel Jak2-Stat pathway inhibitors with extended residence time on target” (Bioorg Med Chem Lett, 2013).
Blank lines part the entries; values can stand above or below the compound they belong to. The source made the active and inactive calls. The rule behind the calls is not given here.

How the values were obtained:
Homo sapiens = species: Homo sapiens; assay: Selectivity ratio of IC50 for JAK3 (unknown origin) to IC50 for JAK2 (unknown origin)
Procedure, shortened: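 Jak2 and Jak3 enzyme IC50s determined at 5 mM ATP; the ratio is the Jak3 IC50 divided by the Jak2 IC50.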

[1] = Growth inhibition of mouse BA/F3 cells transfected with JAK2 TEL domain after 24 hrs by Alamar Blue assay; assay type: functional; conditions: BaF3, 24 h
[2] = Growth inhibition of mouse BA/F3 cells transfected with JAK3 TEL domain after 24 hrs by Alamar Blue assay; assay type: functional, cell-based; conditions: BaF3, 24 h, read-out: GI50
Mus musculus [3] = assay: In vivo inhibition of JAK2 TEL domain (unknown origin) transfected in mouse Ba/F3 cells allografted in nude mouse assessed as inhibition of STAT5 phosphorylation at 10 mg/kg, po qd after 6 hrs relative to vehicle-treated control; assay type: functional; conditions: BaF3, 6 h
Procedure, shortened: (§1)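 Female nude mice implanted intravenously with Ba/F3 TEL-JAK2 cells on day 0 and given a single oral dose on day 10. pStat5 was measured at the stated times post-dose. % inhibition was scaled between vehicle and a control inhibitor as maximum and minimum, with n = 3 per dose and time point, reported as mean ±SD.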

Hepatocyte = assay: Metabolic stability in human hepatocytes measured per 10^6 cells; assay type: ADME, cell-based
[4] = Fraction unbound in nude mouse plasma allografted with mouse Ba/F3 cells expressing JAK2 TEL domain at 5 to 10 mg/kg, po qd after 6 hrs; assay type: ADME, organism-based, BaF3; design: dose 5-10 mg/kg, route oral
[5] = molecular target: T1, Tyrosine-protein kinase JAK2 (Homo sapiens, UniProt O60674); assay: Competitive inhibition of JAK2 (unknown origin)
T1 sequence (O60674 whole entry): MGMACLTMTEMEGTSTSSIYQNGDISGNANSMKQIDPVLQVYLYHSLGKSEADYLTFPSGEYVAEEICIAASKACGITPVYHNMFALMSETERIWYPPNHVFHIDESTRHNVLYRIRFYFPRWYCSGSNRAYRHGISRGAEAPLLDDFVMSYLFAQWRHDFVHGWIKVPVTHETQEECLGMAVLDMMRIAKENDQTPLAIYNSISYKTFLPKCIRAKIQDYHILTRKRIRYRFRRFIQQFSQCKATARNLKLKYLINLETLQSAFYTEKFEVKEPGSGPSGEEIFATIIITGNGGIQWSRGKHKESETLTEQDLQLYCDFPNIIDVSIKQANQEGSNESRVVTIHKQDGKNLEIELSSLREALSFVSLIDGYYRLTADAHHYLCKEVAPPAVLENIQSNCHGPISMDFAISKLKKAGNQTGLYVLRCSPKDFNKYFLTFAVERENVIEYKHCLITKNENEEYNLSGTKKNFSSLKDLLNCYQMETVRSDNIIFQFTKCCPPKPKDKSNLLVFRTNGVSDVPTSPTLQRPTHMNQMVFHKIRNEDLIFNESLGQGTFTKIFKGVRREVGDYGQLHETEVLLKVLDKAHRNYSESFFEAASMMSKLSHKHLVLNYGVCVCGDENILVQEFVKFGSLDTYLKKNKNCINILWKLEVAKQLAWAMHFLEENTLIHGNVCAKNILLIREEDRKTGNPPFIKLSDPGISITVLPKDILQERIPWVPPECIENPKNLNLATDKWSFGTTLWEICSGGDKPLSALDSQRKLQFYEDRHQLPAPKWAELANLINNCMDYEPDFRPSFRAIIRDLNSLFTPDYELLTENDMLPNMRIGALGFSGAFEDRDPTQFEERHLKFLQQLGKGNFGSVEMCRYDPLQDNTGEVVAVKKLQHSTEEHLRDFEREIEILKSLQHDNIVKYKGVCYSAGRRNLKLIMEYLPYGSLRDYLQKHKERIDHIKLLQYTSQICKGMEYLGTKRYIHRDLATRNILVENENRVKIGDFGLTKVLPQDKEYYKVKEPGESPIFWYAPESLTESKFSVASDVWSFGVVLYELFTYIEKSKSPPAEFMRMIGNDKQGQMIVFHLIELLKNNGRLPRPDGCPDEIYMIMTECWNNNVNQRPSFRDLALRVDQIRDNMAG

[6] = Growth inhibition of human UKE1 cells harboring JAK2 V617F mutant after 2 days by [3H]-thymidine incorporation assay; assay type: functional
[7] = Total plasma concentration in nude mouse allografted with mouse Ba/F3 cells expressing JAK2 TEL domain at 10 mg/kg, po qd measured at 2 hrs; assay type: ADME, organism-based, BaF3; design: dose 10 mg/kg, route oral
Procedure, shortened: (§2)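 Female nude mice implanted intravenously with Ba/F3 TEL-JAK2 cells on day 0 and dosed orally on day 10. Total plasma drug concentration was measured at the stated times post-dose, averaged over n = 3 per dose and time point.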

[8] = Volume of distribution at steady state in CD1 mouse at 10 mg/kg, po and 3 mg/kg, iv; assay type: ADME, organism-based; conditions: in vivo, read-out: Vdss
Procedure, shortened: (§3)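 Single-dose PK: female CD-1 mice and male Han Wistar rats, 10 mg/kg po in 0.1% HPMC and 3 mg/kg iv in DMA/PEG/saline 40/40/20.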

[9] = Total plasma concentration in nude mouse allografted with mouse Ba/F3 cells expressing JAK2 TEL domain at 5 mg/kg, po qd measured at 2 hrs; assay type: ADME, organism-based, BaF3; design: dose 5 mg/kg, route oral; procedure, shortened: as §2
[10] = AUC in beagle dog at 5 mg/kg, po and […] mg/kg, iv; assay type: ADME, organism-based, Canis lupus familiaris; conditions: plasma
[11] = Oral bioavailability in CD1 mouse at 10 mg/kg; assay type: ADME, organism-based; conditions: in vivo
Procedure, shortened: (§4)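 Oral bioavailability in female CD-1 mice and male Han Wistar rats: 10 mg/kg po (0.1% HPMC) versus 3 mg/kg iv (DMA/PEG/saline 40/40/20). %F = (AUCpo × DoseIV)/(AUCIV × Dosepo) × 100.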

[12] = molecular target: T1, Tyrosine-protein kinase JAK2; assay: Inhibition of JAK2 (unknown origin) using biotinylated TYK2 peptide as substrate after 60 mins
Mus musculus [13] = assay: In vivo inhibition of JAK2 TEL domain (unknown origin) transfected in mouse Ba/F3 cells allografted in nude mouse assessed as inhibition of STAT5 phosphorylation at 5 mg/kg, po qd after 6 hrs; assay type: functional, organism-based; design: dose 5 mg/kg; conditions: BaF3; procedure, shortened: as §1
[14] = AUC in CD1 mouse at 10 mg/kg, po and 3 mg/kg, iv; assay type: ADME, organism-based; conditions: plasma; procedure, shortened: as §3
[15] = Clearance in beagle dog at 5 mg/kg, po and […] mg/kg, iv; assay type: ADME, organism-based, Canis lupus familiaris; conditions: in vivo, 2.5 mg/kg
[16] = Total plasma concentration in nude mouse allografted with mouse Ba/F3 cells expressing JAK2 TEL domain at 10 mg/kg, po qd measured at 6 hrs; assay type: ADME, organism-based, BaF3; design: dose 10 mg/kg, route oral; procedure, shortened: as §2
[17] = Volume of distribution at steady state in beagle dog at 5 mg/kg, po and 2.5 mg/kg, iv; assay type: ADME, organism-based, Canis lupus familiaris; conditions: in vivo, read-out: Vdss
Procedure, shortened: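 Male Beagle dogs. Oral 5 mg/kg in 0.1% HPMC; intravenous 2.5 mg/kg in HP-β-CD.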

[18] = Clearance in Han Wistar rat at 10 mg/kg, po and 3 mg/kg, iv; assay type: ADME, organism-based; conditions: in vivo; procedure, shortened: as §3
[19] = Total plasma concentration in nude mouse allografted with mouse Ba/F3 cells expressing JAK2 TEL domain at 5 mg/kg, po qd measured at 6 hrs; assay type: ADME, organism-based, BaF3; design: dose 5 mg/kg, route oral; procedure, shortened: as §2
[20] = AUC in Han Wistar rat at 10 mg/kg, po and 3 mg/kg, iv; assay type: ADME, organism-based; conditions: plasma; procedure, shortened: as §3
[21] = Oral bioavailability in Han Wistar rat at 10 mg/kg; assay type: ADME, organism-based; conditions: in vivo; procedure, shortened: as §4
[22] = Clearance in CD1 mouse at 10 mg/kg, po and 3 mg/kg, iv; assay type: ADME, organism-based; conditions: in vivo; procedure, shortened: as §3
[23] = Oral bioavailability in beagle dog at 5 mg/kg; assay type: ADME, organism-based, Canis lupus familiaris; conditions: in vivo
Procedure, shortened: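 Male Beagle dogs received 5 mg/kg po (0.1% HPMC) and 2.5 mg/kg iv (HP-β-CD). %F = (AUCpo × DoseIV)/(AUCIV × Dosepo) × 100.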

SET-2 = assay: Growth inhibition of human SET2 harboring JAK2 V617F mutant after 24 hrs by Alamar Blue assay; assay type: functional; conditions: SET-2, 24 h
[24] = Volume of distribution at steady state in Han Wistar rat at 10 mg/kg, po and 3 mg/kg, iv; assay type: ADME, organism-based; conditions: in vivo, read-out: Vdss
[25] = molecular target: T2, Tyrosine-protein kinase JAK3 (Homo sapiens, UniProt P52333); assay: Inhibition of JAK3 (unknown origin) using biotinylated poly-EY peptide as substrate after 60 mins by HTRF assay
T2 sequence (P52333 whole entry): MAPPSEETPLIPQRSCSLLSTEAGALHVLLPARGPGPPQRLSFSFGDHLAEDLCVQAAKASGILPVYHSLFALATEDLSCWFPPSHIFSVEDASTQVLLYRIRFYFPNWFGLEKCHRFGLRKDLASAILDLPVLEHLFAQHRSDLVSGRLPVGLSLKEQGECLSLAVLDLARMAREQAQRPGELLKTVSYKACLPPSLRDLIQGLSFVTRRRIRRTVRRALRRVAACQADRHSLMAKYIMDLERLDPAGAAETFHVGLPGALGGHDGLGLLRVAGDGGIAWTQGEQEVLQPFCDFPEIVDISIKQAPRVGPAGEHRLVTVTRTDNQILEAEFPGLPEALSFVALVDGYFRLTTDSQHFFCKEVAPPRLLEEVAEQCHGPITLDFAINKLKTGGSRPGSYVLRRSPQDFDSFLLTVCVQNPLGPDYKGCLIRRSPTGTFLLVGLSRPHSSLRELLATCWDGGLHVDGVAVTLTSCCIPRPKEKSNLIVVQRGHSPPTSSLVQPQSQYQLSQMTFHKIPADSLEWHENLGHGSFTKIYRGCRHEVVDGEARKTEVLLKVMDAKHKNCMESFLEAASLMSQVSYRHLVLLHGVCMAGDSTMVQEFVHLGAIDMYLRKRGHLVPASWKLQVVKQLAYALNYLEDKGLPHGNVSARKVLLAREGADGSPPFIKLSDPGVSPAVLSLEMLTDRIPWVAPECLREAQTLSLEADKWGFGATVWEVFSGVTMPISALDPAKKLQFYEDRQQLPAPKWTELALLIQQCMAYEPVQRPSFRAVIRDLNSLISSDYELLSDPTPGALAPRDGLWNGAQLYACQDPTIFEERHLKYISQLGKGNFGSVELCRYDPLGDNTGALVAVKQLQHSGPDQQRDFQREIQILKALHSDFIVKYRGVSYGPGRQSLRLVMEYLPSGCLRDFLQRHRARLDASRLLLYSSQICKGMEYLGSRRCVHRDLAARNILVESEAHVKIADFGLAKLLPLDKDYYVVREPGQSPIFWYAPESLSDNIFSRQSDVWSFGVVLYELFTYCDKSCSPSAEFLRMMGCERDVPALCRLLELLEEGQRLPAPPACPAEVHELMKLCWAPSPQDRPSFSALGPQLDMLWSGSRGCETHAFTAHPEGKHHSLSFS

Compound: Cc1cc(Nc2nc(N[C@@H](C)c3ccc(F)cn3)c(F)c(N3CCOCC3)n2)n[nH]1
- IC50 [12]: 6 nM
- GI50 [1]: 19 nM
- GI50 [2]: 850 nM
- IC50 [25]: 262 nM

Compound: Cc1cc(Nc2nc(N[C@@H](C)c3ccc(F)cn3)c(F)c(N3CCS(=O)(=O)CC3)n2)n[nH]1
- IC50 [12]: 3 nM
- GI50 [2]: 270 nM
- IC50 [25]: 4 nM

Compound: Cc1cc(Nc2nc(N[C@@H](C)c3ncc(F)cn3)nc(N3CCOCC3)c2F)n[nH]1
- Ratio IC50 (Homo sapiens): > 10000

Now from value to compound, other results behind:

- Ratio IC50 (Homo sapiens): 76
Compound: Cc1cc(Nc2nc(N[C@@H](C)c3ncc(F)cn3)c(F)c(N3CCOCC3)n2)n[nH]1
- GI50 [1]: 15 nM
- GI50 [2]: 390 nM

- Stability (Hepatocyte): < 2 µL/min/1e6 cells
- fraction unbound at 6 h [4]: 0.16
- Ki [5]: 0.72 nM
- concentration at 2 h [7]: 551 ng/mL
- Vd [8]: 1.4 L/kg
- concentration at 2 h [9]: 325 ng/mL
- AUC [10]: 8.5 µM·h
- bioavailability [11]: 64%
- IC50 [12]: < 3 nM
- AUC [14]: 14.7 µM·h
- clearance [15]: 13 mL/min/kg
- concentration at 6 h [16]: 246 ng/mL
- Vd [17]: 2.4 L/kg
- clearance [18]: 11 mL/min/kg
- concentration at 6 h [19]: 180 ng/mL
- AUC [20]: 27.5 µM·h
- bioavailability [21]: 74%
- clearance [22]: 17 mL/min/kg
- bioavailability [23]: 56%
- Vd [24]: 1.6 L/kg
- IC50 [25]: 20 nM
Compound: Cc1cc(Nc2nc(O[C@@H](C)c3ncc(F)cn3)c(F)c(N3CCOCC3)n2)n[nH]1
- inhibition in vivo at 10 mg/kg (Mus musculus [3]): > 80%
- GI50 [6]: 50 nM
- inhibition (Mus musculus [13]): Active
- GI50 [1]: 6 nM
- GI50 [2]: 690 nM
- GI50 (SET-2): 78 nM
